Tests used:
[1] = biological target: T1, Adenosine receptor A1 (Homo sapiens) (UniProt P30542); experiment: Allosteric enhancement of human adenosine A1 receptor expressed in CHO FlpIn cells assessed as potentiation of N(6)-(R-phenylisopropyl)adenosine-induced ERK1/2 phosphorylation at 3 uM relative to N(6)-(R-phenylisopropyl)adenosine; assay type: cell-based
T1 sequence (whole entry): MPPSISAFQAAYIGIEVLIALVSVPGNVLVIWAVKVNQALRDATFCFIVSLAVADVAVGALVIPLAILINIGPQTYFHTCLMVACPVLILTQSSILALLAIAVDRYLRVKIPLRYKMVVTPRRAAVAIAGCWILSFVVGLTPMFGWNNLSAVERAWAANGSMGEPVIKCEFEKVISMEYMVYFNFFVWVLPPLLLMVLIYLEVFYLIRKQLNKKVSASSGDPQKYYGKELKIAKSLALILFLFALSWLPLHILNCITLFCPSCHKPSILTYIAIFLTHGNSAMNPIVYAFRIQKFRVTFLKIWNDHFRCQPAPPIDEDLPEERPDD

[2] = biological target: T1, Adenosine receptor A1 (Homo sapiens); experiment: Allosteric enhancement of human adenosine A1 receptor expressed in CHO FlpIn cells assessed as increase of ERK1/2 phosphorylation at 3 to 10 uM relative to N(6)-(R-phenylisopropyl)adenosine; assay type: cell-based
[3] = biological target: T1, Adenosine receptor A1 (Homo sapiens); experiment: Allosteric enhancement of human adenosine A1 receptor expressed in CHO FlpIn cells assessed as potentiation of N(6)-(R-phenylisopropyl)adenosine-induced ERK1/2 phosphorylation at 10 uM relative to N(6)-(R-phenylisopropyl)adenosine; assay type: cell-based
Adenosine receptor A1 = biological target: T2, Adenosine receptor A1 (Homo sapiens, UniProt P30542); experiment: Antagonist activity at human adenosine A1 receptor expressed in CHO FlpIn cells assessed as inhibition of N(6)-(R-phenylisopropyl)adenosine-induced ERK1/2 phosphorylation; assay type: functional, cell-based; settings: read-out: pA2 (converted)
T2 sequence (P30542 whole entry): T1 sequence (whole entry)
Summary of the method: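 Human A1AR FlpIn-CHO cells were pretreated with 1 U/mL adenosine deaminase for 30 min, then with test ligand over a concentration range for 30 min at 37 °C. R-PIA was then added for 5 min stimulation. Lysates were assayed for phospho-ERK1/2 by AlphaScreen SureFire. Response was expressed as percent of the 6 min 3% FBS response. Three experiments in triplicate, mean ± SEM. Curves were fitted globally to a competitive or allosteric model.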

[4] = biological target: T3, Adenosine receptor A1 (Rattus norvegicus) (UniProt P25099); experiment: Allosteric enhancement of human adenosine A1 receptor in rat brain membranes assessed as increase of [3H]N6-cyclohexyladenosine binding at 100 uM relative to control; assay type: cell membranes
T3 sequence (whole entry): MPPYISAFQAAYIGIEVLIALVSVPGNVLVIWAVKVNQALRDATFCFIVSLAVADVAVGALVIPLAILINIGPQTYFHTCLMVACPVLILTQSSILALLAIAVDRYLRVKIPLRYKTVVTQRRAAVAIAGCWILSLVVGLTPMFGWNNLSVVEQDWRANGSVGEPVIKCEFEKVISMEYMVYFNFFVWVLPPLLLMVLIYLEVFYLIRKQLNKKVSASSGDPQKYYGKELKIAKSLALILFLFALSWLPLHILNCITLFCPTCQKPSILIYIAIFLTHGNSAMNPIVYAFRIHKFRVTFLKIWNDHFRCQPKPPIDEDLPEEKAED

| SMILES | Activity [1] | Activity [2] | Activity [3] | Kb (Adenosine receptor A1) | Activity [4] |
| --- | --- | --- | --- | --- | --- |
| Nc1sc(-c2ccc(C(=O)O)cc2)cc1C(=O)c1ccccc1 | 51% | 5% | 27% | – | – |
| Nc1scc2c1C(=O)c1ccc(Cl)cc1-2 | 56% | 20% | 29% | – | – |
| Nc1scc2c1C(=O)c1c(Cl)cccc1-2 | 45% | 5% | 38% | – | – |
| Nc1sc(-c2cncnc2)cc1C(=O)c1ccccc1 | 18% | 5% | 2% | – | – |
| Nc1sc2c(c1C(=O)c1ccc(Cl)cc1)-c1cc(C(F)(F)F)ccc1C2 | 62% | 5% | 73% | – | – |
| Nc1sc2c(c1C(=O)c1ccccc1)-c1cccc(C(F)(F)F)c1C2 | 56% | 5% | 49% | – | – |
| Nc1sc(-c2ccccc2)cc1C(=O)c1ccccc1 | 12% | 5% | 1% | 209 nM | – |
| Nc1sc(-c2ccccc2)cc1C(=O)c1ccc(Cl)cc1 | 46% | 5% | 16% | – | – |
| Nc1cccc2c1C(=O)c1ccccc1-2 | – | – | – | – | 122% |
| Nc1sc(-c2cncnc2)c2c1C(=O)c1ccccc1-2 | 19% | 5% | 7% | 646 nM | – |
| COc1ccc(-c2cc(C(=O)c3ccc(Cl)cc3)c(N)s2)cc1 | 51% | 5% | 29% | – | – |
| Nc1sc(-c2ccc(C(=O)O)cc2)c2c1C(=O)c1ccccc1-2 | 19% | 5% | 7% | – | – |
| Nc1sc(-c2ccc(C(=O)O)cc2)cc1C(=O)c1ccc(Cl)cc1 | 27% | 5% | 29% | – | – |
| Nc1sc2c(c1C(=O)c1ccc(Cl)cc1)-c1ccccc1C2 | 81% | 20% | 84% | – | – |
| Nc1sccc1C(=O)c1ccccc1 | 48% | 5% | 30% | – | 59% |
| Nc1sc(-c2cncnc2)cc1C(=O)c1ccc(Cl)cc1 | 7% | 5% | 4% | 145 nM | – |

| SMILES | Activity [1] | Activity [2] | Activity [3] | Kb (Adenosine receptor A1) | Activity [4] |
| --- | --- | --- | --- | --- | --- |
| Nc1sc(-c2ccccc2)c2c1C(=O)c1ccccc1-2 | 19% | 5% | 3% | – | – |
| Nc1sc(-c2ccncc2)cc1C(=O)c1ccccc1 | 23% | 5% | 17% | – | – |
| Nc1sc2c(c1C(=O)c1ccc(Cl)cc1)-c1cccc(C(F)(F)F)c1C2 | 65% | 5% | 73% | – | – |
| Nc1sc(-c2ccncc2)cc1C(=O)c1ccc(Cl)cc1 | 44% | 5% | 17% | – | – |
| Nc1scc2c1C(=O)c1ccccc1-2 | 45% | 5% | 27% | – | – |
| Nc1sc2c(c1C(=O)c1ccccc1)-c1ccccc1C2 | 23% | 5% | 9% | – | – |
| Nc1sc2c(c1C(=O)c1ccccc1)-c1cc(C(F)(F)F)ccc1C2 | 52% | 5% | 38% | – | – |
| CN(C)c1ccc(-c2cc(C(=O)c3ccccc3)c(N)s2)cc1 | 50% | 5% | 29% | – | – |
| COc1ccc(-c2sc(N)c3c2-c2ccccc2C3=O)cc1 | 37% | 5% | 18% | – | – |
| CN(C)c1ccc(-c2cc(C(=O)c3ccc(Cl)cc3)c(N)s2)cc1 | 56% | 5% | 41% | – | – |
| Nc1ccccc1C(=O)c1ccccc1 | – | – | – | – | 34% |
| COc1ccc(-c2cc(C(=O)c3ccccc3)c(N)s2)cc1 | 31% | 5% | 14% | – | – |
| CN(C)c1ccc(-c2sc(N)c3c2-c2ccccc2C3=O)cc1 | 48% | 5% | 32% | – | – |
| Nc1sccc1C(=O)c1ccc(Cl)cc1 | 50% | 5% | 40% | – | – |
| Nc1sc(-c2ccncc2)c2c1C(=O)c1ccccc1-2 | 28% | 5% | 17% | – | – |

Source: ChEMBL document CHEMBL1240531, “Effects of conformational restriction of 2-amino-3-benzoylthiophenes on A(1) adenosine receptor modulation” (J Med Chem, 2010)
